# Screening results deposited in PubChem BioAssay by The Scripps Research Institute Molecular Screening Center.
# The list is not random: actives were taken first. Their share in the collection is about 1.7%.
# S1P2 ag – activates the human S1P2 receptor; S1P2-expressing cell line, agonist reporter read-out; activation, % at 4.5 µM; hit rate 0.46% among 97,000; AID 729; in the data active means activation above about 16%;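 further: 0% = vehicle low control and 100% = maximal reference agonist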
# GALR2 agonist – GALR2 (human) receptor agonism; O43603; GALR2-expressing cells, agonist activation read-out; activation, % (no concentration beside the values); hit rate 0.48% among 140,000; in the data active means activation above about 5%, passing the limit was not always enough;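 further: 0% = vehicle buffer wells and 100% = reference agonist at full effect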
# Target sequence (O43603 whole entry, looked up): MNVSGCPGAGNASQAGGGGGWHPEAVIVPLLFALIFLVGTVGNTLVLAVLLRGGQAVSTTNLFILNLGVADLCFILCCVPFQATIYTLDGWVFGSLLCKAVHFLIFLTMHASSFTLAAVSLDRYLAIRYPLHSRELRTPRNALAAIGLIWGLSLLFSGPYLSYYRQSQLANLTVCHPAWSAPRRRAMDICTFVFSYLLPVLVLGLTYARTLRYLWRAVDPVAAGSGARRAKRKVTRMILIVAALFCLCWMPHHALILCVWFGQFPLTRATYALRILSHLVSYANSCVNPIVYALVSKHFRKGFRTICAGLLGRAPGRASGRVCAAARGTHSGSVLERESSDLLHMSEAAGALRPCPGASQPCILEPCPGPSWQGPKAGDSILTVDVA
# GALR2 blocker – blocks the human galanin receptor 2 | O43603 | AID 828 | hit rate 0.39% among 140,000 | inhibition, % at 4 µM | GALR2-expressing cells, antagonist mode; in the data active means inhibition above about 27%;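 further: cells stimulated with galanin 1-16 at roughly its EC80; 0% = agonist challenge control and 100% = basal control without agonist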
# Rev-RRE block – inhibitors of HIV-1 Rev-RRE RNA interaction; P05866; Rev peptide-RRE RNA binding, FRET; inhibition, % at 8 µM; hit rate 0.79% among 97,000; AID 704;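 active means inhibition above the screen-wide mean plus 3 SD, cut at about 35% in these data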;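 further: 0% = median DMSO wells and 100% = median Neomycin B control wells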
# Target sequence (P05866 whole entry, looked up): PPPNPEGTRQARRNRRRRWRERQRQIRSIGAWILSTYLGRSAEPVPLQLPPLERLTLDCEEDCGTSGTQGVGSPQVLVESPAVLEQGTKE
#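 Test system: labelled RRE RNA duplex and labelled Rev peptide. Times: 5 min compound–RNA preincubation, then 15 min with peptide, 25 °C. Doses: single-dose 8 µM. Measured by: FRET, excitation 480 nm, emission 540 nm donor and 671 nm acceptor. Measure: % inhibition of FRET ratio versus controls.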
# EphB4 ephrin blk – EphB4-ephrin-B2 interaction antagonism. P54760. EphB4 LBD / TNYL-RAW-Alexa532 peptide, fluorescence polarization. inhibition, % at 7 µM. hit rate 0.15% among 97,000. AID 720;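 active means inhibition above the screen-wide mean inhibition plus 3 SD, cut at about 15% in these data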;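 further: 0% = DMSO wells and 100% = excess unlabeled TNYL-RAW peptide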
# S1P2 blocker – blocks the human S1P2 receptor; O95136; cell-based S1P2 antagonist assay, inhibition at 5 uM; inhibition, % at 5 µM; hit rate 0.21% among 97,000; AID 736; in the data active means inhibition above about 45%;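 further: CRE beta-lactamase reporter cells expressing human S1P2 stimulated with S1P; 0% = agonist at EC80 alone and 100% = agonist plus reference antagonist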
# * marks the source's active call; other numbers are inactive results; nt = no result shown; [ ] = remark or other dose.
SMILES,S1P2 ag,GALR2 agonist,GALR2 blocker,Rev-RRE block,EphB4 ephrin blk,S1P2 blocker
O=[N+]([O-])c1c(NCCCO)cc(Sc2ccc(Cl)cc2)c2nonc12,nt,5.0*,8,nt,nt,nt
O=c1nc(/C=C/c2ccc(-c3ccc(F)cc3)o2)cc(C(F)(F)F)[nH]1,-1,6,1,116*[fluorescence artefact?],-2,9
CCSc1nnc(-c2ccncc2)o1,-6,0,1,6,-4,-2
CCCCn1c(=NC(=O)c2cccnc2)c(C#N)cc2c(=O)n3cccc(C)c3nc21,2,3,-18,49*,0,-27
O=C(CSc1ccccc1)Nc1ccc(-c2nc3ccccc3[nH]2)cc1,nt,-1,-5,nt,nt,nt
Nc1c(C(=O)Nc2ccc(F)cc2)sc2nc(-c3ccco3)ccc12,-9,-1,14,46*,4,29
Cc1cc(/C=C2\SC(=S)NC2=O)c(C)n1C,-3,-3,-3,54*,7,8
CC1=CC2=NC(=O)/C(=C\c3cc(C)n(-c4ccccc4)c3C)C(=N)N2O1,nt,1,-5,nt,nt,nt
COC(=O)CN1C(=O)S/C(=C/c2ccc(N3CCCCC3)o2)C1=O,-5,-2,6,140*[fluorescence artefact?],-4,33
CCn1c(=O)c(C(=O)Nc2nc3ccccc3[nH]2)c(O)c2ccccc21,4,1,2,15,0,79*
CCC(CC)=N/N=C/c1c(O)n(CC)c2cc(C3=NNC(=O)CC3)ccc12,-5,-1,4,18,-8,-17
CCOc1ccc(C(=O)N/N=C/c2ccc(-c3ccc(S(=O)(=O)Nc4ncccn4)cc3)o2)cc1,-2,1,4,5,-2,26
CCOC(=O)C(=O)c1cn(C2OCC(OC(C)=O)C(OC(C)=O)C2OC(C)=O)c2ccccc12 (stereo not drawn),nt,0,6,nt,nt,nt
Cc1cccc(N2C(=O)c3cccc4c(N(C)CCO)ccc(c34)C2=O)c1,-9,-2,17,129*[fluorescence artefact?],5,15
CN(c1ccccc1)c1cc(=O)[nH]c(=O)[nH]1,nt,0,8,nt,nt,nt
COc1ccc(CCn2c(N)c(C#N)c3nc4ccccc4nc32)cc1OC,2,1,-7,19,7,1
COc1ccc(C(=O)c2sc3nc(-c4ccccc4)ccc3c2N)cc1OC,-14,0,20,97*[fluorescence artefact?],-3,57*
Cn1c(=O)oc2cc(S(=O)(=O)Nc3ccc4c(c3)OCCO4)ccc21,-5,-2,9,38*,4,1
O=C(COC(=O)c1cc(S(=O)(=O)N2CCOCC2)ccc1F)c1ccc[nH]1,nt,-2,-6,nt,nt,nt
N#C/C(=C\N1CCN(Cc2ccc3c(c2)OCO3)CC1)c1nc2ccccc2s1,-4,-1,-4,65*,9,9
CN(C(=O)CSc1nc(N)c2c3c(sc2n1)CSC(C)(C)C3)c1ccccc1,nt,0,8,nt,nt,nt
COc1cc(/C=C(\C#N)c2nc3ccc(C)cc3[nH]2)c([N+](=O)[O-])cc1OC,18*,-2,8,9,-1,-3
CN1C(=O)CSc2ccc(NC(=O)Nc3ccccn3)cc21,-12,0,-12,11,8,51*
COCCCn1c(=NC(=O)c2ccncc2)c(C#N)cc2c(=O)n3cccc(C)c3nc21,nt,5.6*,-13,nt,nt,nt
CCNc1nc(NC(C)(C)C)nc(N2CCCC2)n1,0,0,13,-1,0,-23
SMILES,S1P2 ag,GALR2 agonist,GALR2 blocker,Rev-RRE block,EphB4 ephrin blk,S1P2 blocker
CC(C)(C)Nc1nc(N2CCCC2)nc(N2CCCC2)n1,-7,-1,4,8,7,47*
O=C(COC(=O)CNC(=O)c1ccc(Cl)cc1)Nc1ccc(Cl)cc1C(F)(F)F,nt,0,2,nt,nt,nt
Cn1cnc([N+](=O)[O-])c1NC(C)(C)C,-3,0,3,-4,-4,-6
CCCC1=NN2C(=N)/C(=C\c3ccc(SCc4ccco4)o3)C(=O)N=C2S1,-5,-1,-9,36*,-14,-21
CCc1c(C)nc(Nc2nc(C)c3cc(OC)ccc3n2)[nH]c1=O,9,-1,0,-2,4,-22
COc1ccc(C2C3=C(CCCC3=O)Nc3nc(-c4cc(OC)c(OC)c(OC)c4)nn32)cc1OC (stereo not drawn),6,0,0,10,-1,-8
COc1cc(C(=O)N2CCN(c3ncnc4sc(C)c(C)c34)CC2)cc(OC)c1OC,-3,-2,6,0,-5,3
Cc1cc(C(=O)CN2C(=O)c3ccccc3C2=O)c(C)n1Cc1cccs1,27*,-1,-6,7,10,-3
O=C(COC(=O)C(Cc1ccccc1)NC(=O)c1ccco1)NC1CC1 (stereo not drawn),-4,-1,-8,6,17*,8
COC(=O)c1cc(NC(=O)c2cccc(C(F)(F)F)c2)c(=O)oc1C/C=N/OCc1cccc(Cl)c1Cl,-6,-2,-11,39*,-36,-9
CC1(C)C=C(c2ccc(C=O)s2)CC(C)(C)N1,-9,-1,4,9,3,1
COc1ccccc1OCC(=O)c1[nH]c(C)c(C(C)=O)c1C,-3,-2,-1,6,1,51*
CC(C)NC(=O)c1ccc2c(c1)S(=O)(=O)c1ccccc1C2=O,18*,2,-14,9,-3,-46
Cc1cccc(OCC(=O)NC(=S)Nc2ccc(S(=O)(=O)NC3CCCCC3)cc2)c1,-6,-2,-3,4,2,1
CC(C)(C)C1CCC2(CC1)SCC(=O)N2c1ccccc1 (stereo not drawn),-10,-2,-5,7,16*,28
O=c1c2c([nH]c3ccccc13)CCCCCC2,-3,-1,4,11,7,3
COc1cccc(NC(=O)C2CCCN2C(=O)Nc2cccc(F)c2)c1 (stereo not drawn),-13,-4,-5,8,-4,31
COCCCn1c(=N)c(C(=O)NC2CCCCC2)cc2c(=O)n3ccccc3nc21,32*,16*,-26,5,-4,-56
COc1ccc(-n2ccc(-c3nn(-c4cccc(C(F)(F)F)c4)ccc3=O)n2)cc1,18*,-2,-10,1,10,-26
CCCOc1cc(N(CC)CC)ccc1/C=C(/C#N)c1nc2ccc(C)cc2[nH]1,0,-3,25,133*[fluorescence artefact?],-7,1
COCc1nnc(NC(=O)CC(C)C)s1,-4,-3,6,1,8,-17
O=C(CSc1nncn1-c1ccccc1)NCc1cccs1,-3,12*,-11,0,8,-2
Cc1ccc(Nc2nnc(C3C(=O)N(C)C4(C)CC3c3cc(Br)ccc3O4)s2)cc1 (stereo not drawn),nt,0,-15,nt,nt,nt
